Laboratory results taken from ChEMBL document CHEMBL1153829, “Exploiting chemical libraries, structure, and genomics in the search for kinase inhibitors” (Science, 1998).
Activity calls are given as the source filed them.

Assays:
Saccharomyces cerevisiae [1] = experiment: Induction of PFK26 gene expression in delta snq2, delta pdr5 and delta erg6 knock out yeast YRP1 at 25 µM after 2 hrs by high-density oligonucleotide array; format: functional, organism-based; settings: 25 M
Outline: (§1)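 Drug-sensitized yeast strain grown to late logarithmic phase, then exposed to 25 μM inhibitor for 2 h. Polyadenylated mRNA was isolated and converted to biotin-labeled cRNA, which was hybridized to a set of four arrays carrying over 260,000 25-nucleotide oligomers. Transcripts changing more than twofold were scored, from triplicate hybridizations in each of two independent experiments.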

Saccharomyces cerevisiae [2] = experiment: Upregulation of HSP104 gene expression in delta snq2, delta pdr5 and delta erg6 knock out yeast YRP1 at 25 µM after 2 hrs by high-density oligonucleotide array; format: functional, organism-based; settings: 25 M; outline: as §1
Saccharomyces cerevisiae [3] = experiment: Effect on ATR1 gene expression in delta snq2, delta pdr5 and delta erg6 knock out yeast YRP1 bearing cdc28-4 mutant allele assessed as change in mRNA level at 25 µM after 2 hrs by high-density oligonucleotide array; format: functional, organism-based
Saccharomyces cerevisiae [4] = experiment: Effect on CTS1 gene expression in delta snq2, delta pdr5 and delta erg6 knock out yeast YRP1 assessed as change in mRNA level at 25 µM after 2 hrs by high-density oligonucleotide array; format: functional, organism-based; settings: 25 M
Outline: (§2)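 Drug-sensitized S. cerevisiae cultures grown to late logarithmic phase, then exposed to 25 μM inhibitor for 2 h. Polyadenylated mRNA isolated, converted to biotin-labeled cRNA and hybridized to a set of four high-density arrays carrying more than 260,000 25-nucleotide oligomers. Transcripts scored as changed when they shifted more than twofold in triplicate hybridizations for each of two independent experiments.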

Saccharomyces cerevisiae [5] = experiment: Decrease in RPS24A mRNA level in delta snq2, delta pdr5 and delta erg6 knock out yeast YRP1 at 25 µM after 2 hrs by high-density oligonucleotide array; format: functional; outline: as §2
Saccharomyces cerevisiae [6] = experiment: Upregulation of GSC2 gene expression in delta snq2, delta pdr5 and delta erg6 knock out yeast YRP1 at 25 µM after 2 hrs by high-density oligonucleotide array; format: functional, organism-based; settings: 25 M; outline: as §1
Saccharomyces cerevisiae [7] = experiment: Effect on YGR043C gene expression in delta snq2, delta pdr5 and delta erg6 knock out yeast YRP1 assessed as change in mRNA level at 25 µM after 2 hrs by high-density oligonucleotide array; format: functional, organism-based; outline: as §2
Saccharomyces cerevisiae [8] = experiment: Upregulation of HSP30 gene expression in delta snq2, delta pdr5 and delta erg6 knock out yeast YRP1 at 25 µM after 2 hrs by high-density oligonucleotide array; format: functional, organism-based; settings: 25 M; outline: as §1
Saccharomyces cerevisiae [9] = experiment: Induction of HAP4 gene expression in delta snq2, delta pdr5 and delta erg6 knock out yeast YRP1 bearing cdc28-4 mutant allele at 25 µM after 2 hrs by high-density oligonucleotide array; format: functional, organism-based; settings: 25 M
Outline: (§3)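 cdc28-4 temperature-sensitive strain and its isogenic wild type were profiled at the permissive temperature of 25°C. Polyadenylated mRNA was converted to biotin-labeled cRNA and hybridized to high-density oligonucleotide arrays. Transcripts changing more than twofold were scored, from triplicate hybridizations of RNA from a single experiment.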

Saccharomyces cerevisiae [10] = experiment: Induction of ALD4 gene expression in delta snq2, delta pdr5 and delta erg6 knock out yeast YRP1 at 25 µM after 2 hrs by high-density oligonucleotide array; format: functional, organism-based; settings: 25 M; outline: as §2
Saccharomyces cerevisiae [11] = experiment: Effect on YBR214w gene expression in delta snq2, delta pdr5 and delta erg6 knock out yeast YRP1 assessed as change in mRNA level at 25 µM after 2 hrs by high-density oligonucleotide array; format: functional, organism-based; outline: as §2
Saccharomyces cerevisiae [12] = experiment: Increase in PHO80 mRNA level in delta snq2, delta pdr5 and delta erg6 knock out yeast YRP1 at 25 µM after 2 hrs by high-density oligonucleotide array; format: functional, organism-based; outline: as §2
Saccharomyces cerevisiae [13] = experiment: Downregulation of HTA2 mRNA expression in delta snq2, delta pdr5 and delta erg6 knock out yeast YRP1 at 25 µM after 2 hrs by high-density oligonucleotide array; format: functional, organism-based; outline: as §2
Saccharomyces cerevisiae [14] = experiment: Effect on YCL009c gene expression in delta snq2, delta pdr5 and delta erg6 knock out yeast YRP1 bearing cdc28-4 mutant allele assessed as change in mRNA level at 25 µM after 2 hrs by high-density oligonucleotide array; format: functional, organism-based
Saccharomyces cerevisiae [15] = experiment: Effect on YBR147w gene expression in delta snq2, delta pdr5 and delta erg6 knock out yeast YRP1 bearing cdc28-4 mutant allele assessed as change in mRNA level at 25 µM after 2 hrs by high-density oligonucleotide array; format: functional, organism-based
Saccharomyces cerevisiae [16] = experiment: Induction of YAL061W gene expression in delta snq2, delta pdr5 and delta erg6 knock out yeast YRP1 at 25 µM after 2 hrs by high-density oligonucleotide array; format: functional, organism-based; settings: 25 M; outline: as §1
Saccharomyces cerevisiae [17] = experiment: Upregulation of PMC1 gene expression in delta snq2, delta pdr5 and delta erg6 knock out yeast YRP1 at 25 µM after 2 hrs by high-density oligonucleotide array; format: functional, organism-based; outline: as §1
Saccharomyces cerevisiae [18] = experiment: Increase in HSP12 mRNA level in delta snq2, delta pdr5 and delta erg6 knock out yeast YRP1 at 25 µM after 2 hrs by high-density oligonucleotide array; format: functional, organism-based; outline: as §2
Saccharomyces cerevisiae [19] = experiment: Growth inhibition of delta snq2, delta pdr5 and delta erg6 knock out yeast YRP1 assessed as synchronization by FACS analysis; format: functional, organism-based
Saccharomyces cerevisiae [20] = experiment: Effect on YDR281C gene expression in delta snq2, delta pdr5 and delta erg6 knock out yeast YRP1 bearing cdc28-4 mutant allele assessed as change in mRNA level at 25 µM after 2 hrs by high-density oligonucleotide array; format: functional, organism-based
Saccharomyces cerevisiae [21] = experiment: Downregulation of HTB2 mRNA expression in delta snq2, delta pdr5 and delta erg6 knock out yeast YRP1 at 25 µM after 2 hrs by high-density oligonucleotide array; format: functional, organism-based; settings: 25 M; outline: as §2
Saccharomyces cerevisiae [22] = experiment: Upregulation of YPT53 gene expression in delta snq2, delta pdr5 and delta erg6 knock out yeast YRP1 at 25 µM after 2 hrs by high-density oligonucleotide array; format: functional, organism-based; settings: 25 M; outline: as §1
Saccharomyces cerevisiae [23] = experiment: Effect on YGL179C gene expression in delta snq2, delta pdr5 and delta erg6 knock out yeast YRP1 assessed as change in mRNA level at 25 µM after 2 hrs by high-density oligonucleotide array; format: functional, organism-based; settings: 25 M; outline: as §2
Saccharomyces cerevisiae [24] = experiment: Induction of GPH1 gene expression in delta snq2, delta pdr5 and delta erg6 knock out yeast YRP1 bearing cdc28-4 mutant allele at 25 µM after 2 hrs by high-density oligonucleotide array; format: functional, organism-based; settings: 25 M; outline: as §3
Saccharomyces cerevisiae [25] = experiment: Effect on YLR311C gene expression in delta snq2, delta pdr5 and delta erg6 knock out yeast YRP1 bearing cdc28-4 mutant allele assessed as change in mRNA level at 25 µM after 2 hrs by high-density oligonucleotide array; format: functional, organism-based; settings: 25 M
Saccharomyces cerevisiae [26] = experiment: Upregulation of SSE2 gene expression in delta snq2, delta pdr5 and delta erg6 knock out yeast YRP1 at 25 µM after 2 hrs by high-density oligonucleotide array; format: functional, organism-based; settings: 25 M; outline: as §1
Saccharomyces cerevisiae [27] = experiment: Increase in UB14 mRNA level in delta snq2, delta pdr5 and delta erg6 knock out yeast YRP1 at 25 µM after 2 hrs by high-density oligonucleotide array; format: functional, organism-based; outline: as §2
Saccharomyces cerevisiae [28] = experiment: Effect on YNR009w gene expression in delta snq2, delta pdr5 and delta erg6 knock out yeast YRP1 assessed as change in mRNA level at 25 µM after 2 hrs by high-density oligonucleotide array; format: functional, organism-based; outline: as §2
Saccharomyces cerevisiae [29] = experiment: Effect on YOR248W gene expression in delta snq2, delta pdr5 and delta erg6 knock out yeast YRP1 bearing cdc28-4 mutant allele assessed as change in mRNA level at 25 µM after 2 hrs by high-density oligonucleotide array; format: functional, organism-based; settings: 25 M
Saccharomyces cerevisiae [30] = experiment: Effect on ACH1 gene expression in delta snq2, delta pdr5 and delta erg6 knock out yeast YRP1 bearing cdc28-4 mutant allele assessed as change in mRNA level at 25 µM after 2 hrs by high-density oligonucleotide array; format: functional, organism-based; settings: 25 M

CN1CC[C@H](c2c(O)cc(O)c3c(=O)cc(-c4ccccc4Cl)oc23)[C@H](O)C1 [ALVOCIDIB]
active: Activity (Saccharomyces cerevisiae [1]) | Activity (Saccharomyces cerevisiae [2]) | Activity (Saccharomyces cerevisiae [3]) | Activity (Saccharomyces cerevisiae [4]) | Activity (Saccharomyces cerevisiae [6]) | Activity (Saccharomyces cerevisiae [7]) | Activity (Saccharomyces cerevisiae [8]) | Activity (Saccharomyces cerevisiae [9]) | Activity (Saccharomyces cerevisiae [10]) | Activity (Saccharomyces cerevisiae [11]) | Activity (Saccharomyces cerevisiae [12]) | Activity (Saccharomyces cerevisiae [13]) | Activity (Saccharomyces cerevisiae [14]) | Activity (Saccharomyces cerevisiae [15]) | Activity (Saccharomyces cerevisiae [16]) | Activity (Saccharomyces cerevisiae [17]) | Activity (Saccharomyces cerevisiae [18]) | Activity (Saccharomyces cerevisiae [20]) | Activity (Saccharomyces cerevisiae [21]) | Activity (Saccharomyces cerevisiae [22]) | Activity (Saccharomyces cerevisiae [23]) | Activity (Saccharomyces cerevisiae [24]) | Activity (Saccharomyces cerevisiae [25]) | Activity (Saccharomyces cerevisiae [26]) | Activity (Saccharomyces cerevisiae [27]) | Activity (Saccharomyces cerevisiae [28]) | Activity (Saccharomyces cerevisiae [29]) | Activity (Saccharomyces cerevisiae [30])
3: fold change (FC) (Saccharomyces cerevisiae [5])
inactive: Activity (Saccharomyces cerevisiae [19])

CC(C)n1cnc2/c(=N/c3cccc(Cl)c3)nc(NCCO)[nH]c21
3: fold change (FC) (Saccharomyces cerevisiae [5])
inactive: Activity (Saccharomyces cerevisiae [19])
active: Activity (Saccharomyces cerevisiae [1]) | Activity (Saccharomyces cerevisiae [2]) | Activity (Saccharomyces cerevisiae [3]) | Activity (Saccharomyces cerevisiae [4]) | Activity (Saccharomyces cerevisiae [6]) | Activity (Saccharomyces cerevisiae [7]) | Activity (Saccharomyces cerevisiae [8]) | Activity (Saccharomyces cerevisiae [9]) | Activity (Saccharomyces cerevisiae [10]) | Activity (Saccharomyces cerevisiae [11]) | Activity (Saccharomyces cerevisiae [12]) | Activity (Saccharomyces cerevisiae [13]) | Activity (Saccharomyces cerevisiae [14]) | Activity (Saccharomyces cerevisiae [15]) | Activity (Saccharomyces cerevisiae [16]) | Activity (Saccharomyces cerevisiae [17]) | Activity (Saccharomyces cerevisiae [18]) | Activity (Saccharomyces cerevisiae [20]) | Activity (Saccharomyces cerevisiae [21]) | Activity (Saccharomyces cerevisiae [22]) | Activity (Saccharomyces cerevisiae [23]) | Activity (Saccharomyces cerevisiae [24]) | Activity (Saccharomyces cerevisiae [25]) | Activity (Saccharomyces cerevisiae [26]) | Activity (Saccharomyces cerevisiae [27]) | Activity (Saccharomyces cerevisiae [28]) | Activity (Saccharomyces cerevisiae [29]) | Activity (Saccharomyces cerevisiae [30])
